Data as given in ChEMBL document CHEMBL3217676, “Homodimers of the Antiviral Abacavir as Modulators of P-glycoprotein Transport in Cell Culture: Probing Tether Length” (Medchemcomm, 2013).

Legend:
[1] = target: T1, ATP-dependent translocase ABCB1 (Homo sapiens, UniProt P08183); assay: Inhibition of P-gp overexpressed in human 12D7-MDR cells assessed as inhibition of calcein-AM efflux after 30 mins by flow cytometry; type: cell-based; settings: for inhibition (INH): human, 0.5 h
Procedure, shortened: (§1)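 12D7-MDR cells (RPMI 1640, 10% FBS, 37 °C, 5% CO2), 125,000 in suspension in BME with calcein-AM 0.25 µM or NBD-Aba 5 µM final, plus increasing inhibitor concentrations, 30 min at 37 °C, DMSO held at 1%. Controls: GF120918 1 µM (positive), 1% DMSO (negative). Cells resuspended in ice-cold PBS pH 7.4; FL1 flow cytometry, 10,000 cells per point; IC50 from mean fluorescence.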

[2] = target: T1, ATP-dependent translocase ABCB1; assay: Inhibition of P-gp in human CMEC/D3 cells assessed as inhibition of NBD-Aba efflux after 30 mins by flow cytometry; type: cell-based
Procedure, shortened: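 hCMEC/D3 brain endothelial cells with endogenous P-gp, grown in supplemented EGM-2 on collagenated flasks. 125,000 cells in suspension in BME with NBD-Aba 5 µM final and increasing inhibitor concentrations, 30 min at 37 °C, 1% DMSO constant. GF120918 1 µM served as positive control. Cells resuspended in ice-cold PBS; FL1 flow cytometry on 10,000 cells; IC50 from mean fluorescence.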

[3] = target: T1, ATP-dependent translocase ABCB1; assay: Inhibition of P-gp overexpressed in human 12D7-MDR cells assessed as inhibition of NBD-Aba efflux after 30 mins by flow cytometry; type: cell-based; settings: for inhibition (INH): human, 0.5 h; procedure, shortened: as §1
[4] = target: T1, ATP-dependent translocase ABCB1; assay: Inhibition of P-gp in human MCF7/DX1 cells assessed as cellular accumulation of NBD-Aba at 20 uM by confocal laser microscopy; type: cell-based; settings: mcf7/dx1, 20 µM
Procedure, shortened: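 Confocal microscopy of MCF-7/DX1 cells given NBD-Aba 5 µM, with or without inhibitor at 20 µM.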

[5] = target: T1, ATP-dependent translocase ABCB1; assay: Inhibition of P-gp in human MCF7/DX1 cells assessed as cellular accumulation of doxorubicin after 30 mins by flow cytometry; type: cell-based; settings: mcf7/dx1, 0.5 h
Procedure, shortened: (§2)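 MCF-7/DX1 cells are maintained with 1 µM doxorubicin. 125,000 cells in BME, pretreated with substrate (BODIPY-prazosin 0.5 µM, NBD-Aba 5 µM or doxorubicin 3 µM final), then incubated with increasing inhibitor concentrations for 30 min at 37 °C in 1% DMSO. For doxorubicin, cells are re-pelleted and incubated a further 30 min in inhibitor-containing BME. Read-out: flow cytometry, FL1 for BODIPY-prazosin and NBD-Aba, FL2 (585/42) for doxorubicin; IC50 from mean fluorescence. GF120918 1 µM as positive control.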

[6] = target: P-gp (ABCB1) (Homo sapiens, UniProt P08183); assay: Ratio of inhibition of P-gp in human CMEC/D3 cells using NBD-Aba as substrate to inhibition of P-gp in human MCF7/DX1 cells using NBD-Aba as substrate; type: cell-based; settings: CMEC/D3 cells and MCF7/DX1 cells, probe NBD-Aba
[7] = target: T1, ATP-dependent translocase ABCB1; assay: Inhibition of P-gp in human MCF7/DX1 cells assessed as cellular accumulation of [3H]-daunomycin after 30 mins by scintillation counting analysis; type: cell-based; settings: mcf7/dx1, 40 min, in the assay text read “40 mins” for “30 mins”
Procedure, shortened: (§3)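 MCF-7/DX1 cells, 500,000 per well, seeded the day before and washed with ice-cold PBS. Incubated 40 min at 37 °C in BME with 5% calf serum, 0.25 µCi/mL [3H]-daunomycin and varying inhibitor concentrations; GF120918 1 µM as positive control. Cells washed, trypsinized 1 h at 37 °C, then scintillation counted. Counts normalized per 10,000 cells; IC50 from fitted concentration–response curves.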

[8] = target: T1, ATP-dependent translocase ABCB1; assay: Ratio of inhibition of P-gp overexpressed in human 12D7-MDR cells using NBD-Aba as substrate to inhibition of P-gp in human MCF7/DX1 cells using NBD-Aba as substrate; type: cell-based
[9] = target: T1, ATP-dependent translocase ABCB1; assay: Displacement of [125I]-iodoarylazidoprazosin from human P-gp expressed in baculovirus-infected insect Sf9 cells incubated for 10 mins followed by UV light illumination for 20 mins by autoradiography
Procedure, shortened: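 Crude membranes (25 µg) from Sf9 cells infected with BV-MDR1 expressing human P-gp (72 h at 27 °C). Incubated 10 min at room temperature in the dark in 50 mM Tris-HCl pH 7.5 with 1 mM DTT and protease inhibitors, with [125I]-IAAP (~2200 Ci/mmol) and increasing inhibitor, then photo-crosslinked. Controls: 2.5% DMSO or GF120918 10 µM. Autoradiography and densitometry; values as percent of DMSO control, IC50 fitted.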

[10] = target: T1, ATP-dependent translocase ABCB1; assay: Inhibition of P-gp in human MCF7/DX1 cells assessed as cellular accumulation of BODIPY-prazosin after 30 mins by flow cytometry; type: cell-based; settings: mcf7/dx1, 0.5 h; procedure, shortened: as §2
[11] = target: T1, ATP-dependent translocase ABCB1; assay: Inhibition of P-gp in human MCF7/DX1 cells assessed as cellular accumulation of NBD-Aba after 30 mins by flow cytometry; type: cell-based; settings: mcf7/dx1, 0.5 h; procedure, shortened: as §2
[12] = target: T1, ATP-dependent translocase ABCB1; assay: Inhibition of P-gp in human MCF7/DX1 cells assessed as cellular accumulation of NBD-Aba up to 100 uM after 30 mins by flow cytometry; type: cell-based; settings: mcf7/dx1, 0.5 h; procedure, shortened: as §2
[13] = target: T1, ATP-dependent translocase ABCB1; assay: Inhibition of P-gp in human MCF7/DX1 cells assessed as cellular accumulation of [3H]-daunomycin up to 100 uM after 30 mins by scintillation counting analysis; type: cell-based; settings: mcf7/dx1, 40 min, in the assay text read “40 mins” for “30 mins”; procedure, shortened: as §3
[14] = target: T1, ATP-dependent translocase ABCB1; assay: Inhibition of P-gp in human MCF7/DX1 cells assessed as cellular accumulation of BODIPY-prazosin up to 100 uM after 30 mins by flow cytometry; type: cell-based; settings: mcf7/dx1, 0.5 h; procedure, shortened: as §2
[15] = target: T1, ATP-dependent translocase ABCB1; assay: Inhibition of P-gp in human MCF7/DX1 cells assessed as cellular accumulation of doxorubicin up to 100 uM after 30 mins by flow cytometry; type: cell-based; settings: mcf7/dx1, 0.5 h; procedure, shortened: as §2

T1 sequence (P08183 whole entry): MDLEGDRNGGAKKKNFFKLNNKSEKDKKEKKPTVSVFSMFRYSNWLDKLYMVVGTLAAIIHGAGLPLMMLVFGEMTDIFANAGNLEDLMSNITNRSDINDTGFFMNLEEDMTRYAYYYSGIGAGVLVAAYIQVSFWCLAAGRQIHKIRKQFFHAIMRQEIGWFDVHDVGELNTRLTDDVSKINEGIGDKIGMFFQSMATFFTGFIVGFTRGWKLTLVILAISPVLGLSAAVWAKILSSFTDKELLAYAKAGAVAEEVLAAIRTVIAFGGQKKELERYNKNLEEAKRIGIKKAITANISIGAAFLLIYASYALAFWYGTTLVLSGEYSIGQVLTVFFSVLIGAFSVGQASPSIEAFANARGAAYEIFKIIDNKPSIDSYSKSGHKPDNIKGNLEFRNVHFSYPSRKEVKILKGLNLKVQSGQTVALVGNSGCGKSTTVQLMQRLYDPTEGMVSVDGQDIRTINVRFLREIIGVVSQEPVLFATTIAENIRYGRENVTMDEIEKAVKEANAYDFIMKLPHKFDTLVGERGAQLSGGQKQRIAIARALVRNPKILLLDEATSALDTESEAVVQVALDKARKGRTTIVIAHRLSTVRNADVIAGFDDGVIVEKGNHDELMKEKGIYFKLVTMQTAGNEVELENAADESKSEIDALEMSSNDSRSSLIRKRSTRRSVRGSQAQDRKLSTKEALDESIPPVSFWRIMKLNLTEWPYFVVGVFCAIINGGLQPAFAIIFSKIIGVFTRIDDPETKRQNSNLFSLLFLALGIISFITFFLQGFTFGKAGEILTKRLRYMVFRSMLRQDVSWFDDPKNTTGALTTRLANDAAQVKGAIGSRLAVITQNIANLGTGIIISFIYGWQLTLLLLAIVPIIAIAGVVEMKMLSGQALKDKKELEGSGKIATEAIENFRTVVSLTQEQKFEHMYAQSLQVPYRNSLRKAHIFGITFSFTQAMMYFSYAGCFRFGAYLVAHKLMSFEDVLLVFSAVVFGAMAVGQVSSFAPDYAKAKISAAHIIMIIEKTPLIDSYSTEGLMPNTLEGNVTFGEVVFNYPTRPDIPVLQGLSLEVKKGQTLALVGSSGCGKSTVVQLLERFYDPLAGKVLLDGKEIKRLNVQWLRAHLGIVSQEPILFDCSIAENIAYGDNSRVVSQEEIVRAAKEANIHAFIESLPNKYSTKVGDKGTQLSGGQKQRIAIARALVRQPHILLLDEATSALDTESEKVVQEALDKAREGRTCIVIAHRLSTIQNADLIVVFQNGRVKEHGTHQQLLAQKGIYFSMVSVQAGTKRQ
Chain of P-gp (ABCB1) (P08183 whole entry): as above

`Nc1nc(NC2CC2)c2ncn([C@H]3C=C[C@@H](COC(=O)CCC(=O)OC[C@@H]4C=C[C@H](n5cnc6c(NC7CC7)nc(N)nc65)C4)C3)c2n1` was tested, and the IC50 [1] was 50000 nM and the “inhibition (INH)” value [1] was “Dose-dependent effect”.
For `Nc1nc(NC2CC2)c2ncn([C@H]3C=C[C@@H](COC(=O)CCCCCC(=O)OC[C@@H]4C=C[C@H](n5cnc6c(NC7CC7)nc(N)nc65)C4)C3)c2n1`, the IC50 [2] was 4100 nM, the IC50 [1] was 7700 nM and the “inhibition (INH)” value [1] was “Dose-dependent effect”. For the same compound, the IC50 [3] was 10500 nM and the “inhibition (INH)” value [3] was “Dose-dependent effect”.
In the case of `Nc1nc(NC2CC2)c2ncn([C@H]3C=C[C@@H](COC(=O)CCCCCCCC(=O)OC[C@@H]4C=C[C@H](n5cnc6c(NC7CC7)nc(N)nc65)C4)C3)c2n1`, the IC50 [2] is reported as 3800 nM, the IC50 [1] is reported as 2600 nM and the “inhibition (INH)” value [1] is reported as “Dose-dependent effect”. The IC50 [3] was 2600 nM and the “inhibition (INH)” value [3] was “Dose-dependent effect”.
In the case of `Nc1nc(NC2CC2)c2ncn([C@H]3C=C[C@@H](COC(=O)CCCCCCCCC(=O)OC[C@@H]4C=C[C@H](n5cnc6c(NC7CC7)nc(N)nc65)C4)C3)c2n1`, the “inhibition (INH)” value [4] is reported as “Active”, the INH [5] is reported as 12.8 µM and the selectivity ratio [6] is reported as 3. It also gave an IC50 [2] of 3600 nM, an INH [7] of 9.2 µM and an IC50 [1] of 2300 nM. For the same compound, the “inhibition (INH)” value [1] was “Dose-dependent effect”, the Ratio [8] was 6 and the IC50 [9] was 240 nM. The “inhibition (INH)” value ([9]; human, sf9, 10 min) was “Dose-dependent effect”, the INH [10] was 5.1 µM and the INH [11] was 11.8 µM. The IC50 [3] was 2100 nM and the “inhibition (INH)” value [3] was “Dose-dependent effect”.
In the case of `Nc1nc(NC2CC2)c2ncn([C@H]3C=C[C@@H](COC(=O)CCCCCCCCCCC(=O)OC[C@@H]4C=C[C@H](n5cnc6c(NC7CC7)nc(N)nc65)C4)C3)c2n1`, the IC50 [2] is reported as 1100 nM, the IC50 [1] is reported as 1400 nM and the “inhibition (INH)” value [1] is reported as “Dose-dependent effect”. For the same compound, the IC50 [3] was 1800 nM and the “inhibition (INH)” value [3] was “Dose-dependent effect”.
With `Nc1nc(NC2CC2)c2ncn([C@H]3C=C[C@@H](CO)C3)c2n1` [ABACAVIR] the “inhibition (INH)” value [12] was “Not Active”, the IC50 [2] was > 500000 nM and the “inhibition (INH)” value [13] was “Not Active”. For the same compound, the “inhibition (INH)” value [14] was “Not Active”, the IC50 [1] was > 500000 nM and the “inhibition (INH)” value [15] was “Not Active”. The IC50 [3] was > 500000 nM.
